Assay results from ChEMBL document CHEMBL3877306, “Triazole Ureas Act as Diacylglycerol Lipase Inhibitors and Prevent Fasting-Induced Refeeding” (J Med Chem, 2017).
Active and inactive are the calls of the source. The calls are words filed in the database; no cut-off is given here.

Key:
[1] = target: T1, Monoacylglycerol lipase ABHD6 (Homo sapiens, UniProt Q9BV23); assay: Inhibition of human ABHD6 using 2-AG as natural substrate by fluorescence based assay
T1 sequence (Q9BV23 whole entry): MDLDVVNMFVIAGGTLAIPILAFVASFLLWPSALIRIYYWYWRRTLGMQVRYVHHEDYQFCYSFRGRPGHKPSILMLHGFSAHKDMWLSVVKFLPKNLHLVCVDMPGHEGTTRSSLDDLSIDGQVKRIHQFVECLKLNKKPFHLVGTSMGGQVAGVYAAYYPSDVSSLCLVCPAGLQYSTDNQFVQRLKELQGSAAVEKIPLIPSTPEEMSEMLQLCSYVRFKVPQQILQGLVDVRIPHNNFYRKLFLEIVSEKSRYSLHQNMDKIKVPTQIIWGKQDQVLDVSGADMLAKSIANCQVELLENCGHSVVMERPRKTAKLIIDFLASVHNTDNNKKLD
Method in brief: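 Coupled fluorescence assay: 2-AG hydrolysis detected via glycerol kinase, glycerol-3-phosphate oxidase and HRP (0.2 U/mL each), 0.125 mM ATP and 10 µM Amplifu Red. Conditions: 25 µM 2-AG, 0.5% acetonitrile, 5% DMSO, ABHD6 membrane protein 40 µg/mL final. n = 4.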

[2] = target: T2, Monoacylglycerol lipase ABHD6 (Mus musculus, UniProt Q8R2Y0); assay: Inhibition of MB064 probe binding to ABHD6 in mouse brain membrane proteome preincubated for 30 mins followed by MB064 probe addition measured after 20 mins by gel-based competitive activity based protein profiling assay; format: cell membranes
T2 sequence (Q8R2Y0 whole entry): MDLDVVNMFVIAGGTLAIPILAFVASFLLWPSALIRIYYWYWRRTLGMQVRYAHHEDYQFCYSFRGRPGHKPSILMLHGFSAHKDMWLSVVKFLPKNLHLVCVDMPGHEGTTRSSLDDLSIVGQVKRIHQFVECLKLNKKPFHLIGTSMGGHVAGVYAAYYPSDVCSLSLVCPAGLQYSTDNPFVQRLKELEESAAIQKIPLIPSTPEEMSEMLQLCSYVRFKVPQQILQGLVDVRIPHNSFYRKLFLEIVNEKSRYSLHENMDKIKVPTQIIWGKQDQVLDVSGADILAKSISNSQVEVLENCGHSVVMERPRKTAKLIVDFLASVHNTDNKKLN
Method in brief: (§1)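 Mouse brain membrane proteome (2 mg/mL) preincubated with inhibitor or DMSO vehicle for 30 min at r.t., then labelled with MB064 at 250 nM final for 20 min at r.t. and quenched in Laemmli buffer. Fluorescent bands were quantified against vehicle set to 100%, and IC50 was taken from a variable-slope log(inhibitor) vs normalized response fit. n = 3.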

Mus musculus [3] = assay: Toxicity in 18 hrs fasted C57Bl/6J mouse model of fasting-induced refeeding assessed as effect on locomotor activity at 50 mg/kg, ip administered as single dose 30 mins prior to refeeding measured after 24 hrs; format: organism-based; settings: in vivo
Mus musculus [4] = species: Mus musculus; assay: Selectivity ratio of IC50 for ABHD6 in mouse brain membrane proteome to IC50 for DAGLalpha in mouse brain membrane proteome; format: cell membranes
Method in brief: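 Ratio of DAGLα and ABHD6 […] values, both from competitive gel ABPP in mouse brain membrane proteome. Inhibitor was preincubated 30 min at r.t., then MB064 (250 nM final) was added for 20 min. Band intensities were normalized to vehicle and fitted with a variable-slope curve. n = 3.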

Mus musculus [5] = assay: Inhibition of fasting-induced refeeding in 18 hrs fasted C57Bl/6J mouse at 50 mg/kg, ip administered as single dose 30 mins prior to refeeding measured up to 4 hrs; format: functional, organism-based
[6] = target: T3, Diacylglycerol lipase-alpha (Mus musculus, UniProt Q6WQJ1); assay: (§2) Inhibition of MB064 probe binding to DAGLalpha in mouse brain membrane proteome preincubated for 30 mins followed by MB064 probe addition measured after 20 mins by gel-based competitive activity based protein profiling assay; format: cell membranes; method in brief: as §1
T3 sequence (Q6WQJ1 whole entry): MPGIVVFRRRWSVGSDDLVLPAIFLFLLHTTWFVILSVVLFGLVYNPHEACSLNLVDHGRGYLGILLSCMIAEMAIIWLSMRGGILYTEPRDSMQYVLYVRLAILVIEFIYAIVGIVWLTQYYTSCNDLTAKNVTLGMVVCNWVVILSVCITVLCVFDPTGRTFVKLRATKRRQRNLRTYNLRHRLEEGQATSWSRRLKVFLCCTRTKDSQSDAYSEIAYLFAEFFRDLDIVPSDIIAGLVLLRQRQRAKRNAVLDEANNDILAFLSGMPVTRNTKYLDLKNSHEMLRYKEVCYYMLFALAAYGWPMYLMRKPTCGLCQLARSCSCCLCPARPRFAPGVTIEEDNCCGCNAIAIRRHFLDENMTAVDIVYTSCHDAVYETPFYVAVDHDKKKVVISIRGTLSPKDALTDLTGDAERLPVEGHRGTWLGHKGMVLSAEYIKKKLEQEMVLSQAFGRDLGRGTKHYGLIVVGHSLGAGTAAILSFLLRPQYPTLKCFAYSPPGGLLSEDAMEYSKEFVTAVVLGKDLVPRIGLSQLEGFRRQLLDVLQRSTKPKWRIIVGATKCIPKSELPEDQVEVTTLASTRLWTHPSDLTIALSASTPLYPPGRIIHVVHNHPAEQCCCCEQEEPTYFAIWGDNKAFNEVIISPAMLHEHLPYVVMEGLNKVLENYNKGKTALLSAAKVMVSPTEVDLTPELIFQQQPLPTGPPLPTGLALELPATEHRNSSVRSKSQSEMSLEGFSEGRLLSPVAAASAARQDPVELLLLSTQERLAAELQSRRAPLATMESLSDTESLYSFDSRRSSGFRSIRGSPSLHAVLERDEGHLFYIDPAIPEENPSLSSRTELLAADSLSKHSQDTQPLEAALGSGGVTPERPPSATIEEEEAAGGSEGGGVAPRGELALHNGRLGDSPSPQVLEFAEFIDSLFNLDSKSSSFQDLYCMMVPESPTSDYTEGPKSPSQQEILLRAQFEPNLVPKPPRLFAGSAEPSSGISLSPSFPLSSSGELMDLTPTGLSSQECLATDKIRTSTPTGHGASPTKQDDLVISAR

[7] = target: T4, Diacylglycerol lipase-alpha (Mus musculus) (UniProt Q6WQJ1); assay: as §2; format: cell membranes; method in brief: as §1
T4 sequence (whole entry): T3 sequence (Q6WQJ1 whole entry)

Mus musculus [8] = assay: Ex vivo inhibition of FP-TAMRA probe binding to carboxylesterase in mouse liver at 3 to 50 mg/kg, ip after 4 hrs by gel-based competitive activity based protein profiling assay; format: functional, organism-based
Mus musculus [9] = assay: Reduction in carbohydrate oxidation in 18 hrs fasted C57Bl/6J mouse model of fasting-induced refeeding at 50 mg/kg, ip administered as single dose 30 mins prior to refeeding measured after 20 mins; format: functional, organism-based
Mus musculus [10] = assay: Increase in fat oxidation in 18 hrs fasted C57Bl/6J mouse model of fasting-induced refeeding at 50 mg/kg, ip administered as single dose 30 mins prior to refeeding measured after 20 mins; format: functional, organism-based
[11] = target: T5, Diacylglycerol lipase-alpha (Homo sapiens, UniProt Q9Y4D2); assay: Inhibition of full length recombinant human DAGLalpha expressed in HEK293T cell membranes using PNP butyrate as substrate by colorimetric assay; set-up: species or system HEK-293T
T5 sequence (Q9Y4D2 whole entry): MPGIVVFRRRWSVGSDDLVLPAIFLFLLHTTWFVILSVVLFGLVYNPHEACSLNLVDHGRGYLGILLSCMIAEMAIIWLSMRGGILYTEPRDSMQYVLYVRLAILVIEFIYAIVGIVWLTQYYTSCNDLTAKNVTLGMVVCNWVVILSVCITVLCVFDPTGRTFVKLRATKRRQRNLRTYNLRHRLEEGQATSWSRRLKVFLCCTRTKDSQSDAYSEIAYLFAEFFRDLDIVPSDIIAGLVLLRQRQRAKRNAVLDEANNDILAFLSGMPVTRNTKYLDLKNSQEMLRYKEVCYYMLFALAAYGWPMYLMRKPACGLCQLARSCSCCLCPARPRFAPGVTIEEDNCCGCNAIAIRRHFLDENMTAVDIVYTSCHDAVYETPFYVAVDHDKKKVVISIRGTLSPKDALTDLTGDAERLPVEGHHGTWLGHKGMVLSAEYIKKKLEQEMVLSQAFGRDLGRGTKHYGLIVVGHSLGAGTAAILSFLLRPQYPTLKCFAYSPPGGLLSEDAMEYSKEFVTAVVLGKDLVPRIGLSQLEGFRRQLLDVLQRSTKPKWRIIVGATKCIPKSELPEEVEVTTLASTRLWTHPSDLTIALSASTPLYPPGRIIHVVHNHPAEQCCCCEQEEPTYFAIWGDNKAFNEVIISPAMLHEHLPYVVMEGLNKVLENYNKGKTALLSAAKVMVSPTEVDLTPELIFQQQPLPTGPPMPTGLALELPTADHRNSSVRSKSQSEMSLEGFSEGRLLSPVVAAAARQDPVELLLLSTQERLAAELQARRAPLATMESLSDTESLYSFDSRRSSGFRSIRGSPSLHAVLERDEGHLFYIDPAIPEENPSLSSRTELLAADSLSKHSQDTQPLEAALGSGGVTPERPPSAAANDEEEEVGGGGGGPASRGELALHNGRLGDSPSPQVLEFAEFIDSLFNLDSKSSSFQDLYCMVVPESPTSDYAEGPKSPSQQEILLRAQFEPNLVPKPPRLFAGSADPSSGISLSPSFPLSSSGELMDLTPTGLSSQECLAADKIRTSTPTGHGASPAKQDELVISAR
Method in brief: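 Membranes from HEK293T cells transiently transfected with human DAGLα (PEI transfection, harvested at 72 h), used at 0.05 µg/µL final protein in 50 mM HEPES pH 7.2. Activity was read colorimetrically from para-nitrophenylbutyrate hydrolysis. n = 4, mean ± SEM.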

[12] = target: T5, Diacylglycerol lipase-alpha; assay: Inhibition of HT-01 probe binding to recombinant human DAGLalpha expressed in HEK293T cell membrane proteomes preincubated for 30 mins followed by HT-01 probe addition measured after 30 mins by gel-based competitive activity based protein profiling assay; format: cell membranes, HEK-293T
[13] = target: T6, Diacylglycerol lipase-alpha (Homo sapiens) (UniProt Q9Y4D2); assay: Inhibition of DH379 probe binding to full length recombinant human DAGLalpha expressed in HEK293T cell membranes at 0.1 to 10000 nM after 30 mins by gel-based competitive activity based protein profiling assay; settings: HEK-293T
T6 sequence (whole entry): T5 sequence (Q9Y4D2 whole entry)
Method in brief: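 Membranes from HEK293T cells transiently transfected with human DAGLα were preincubated with inhibitor, then labelled with DAGL-tailored probe DH379 (1 μM, 30 min). Readout was fluorescent SDS gel. Band intensity was normalized to vehicle (100%) and fitted with a variable-slope dose-response curve. n = 3.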

[14] = target: T5, Diacylglycerol lipase-alpha; assay: Inhibition of recombinant human DAGLalpha expressed in HEK293T cell membranes overexpressing MAGL using natural substrate 1-stearoyl-2-arachidonoly-sn-glycerol by fluorescence based assay; set-up: species or system HEK-293T
Method in brief: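 Real-time coupled fluorescence readout of glycerol release from hDAGLα-transfected HEK293T membranes (50 µg/mL final protein) with 100 µM SAG substrate. Added: 5 µg/mL MAGL-overexpressing membranes, 0.0075% (w/v) Triton X-100, 0.2 U/mL each glycerol kinase, glycerol-3-phosphate oxidase and HRP, 0.125 mM ATP, 10 µM Amplifu Red, 5% DMSO. n = 4.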

[15] = target: T7, Diacylglycerol lipase-beta (Homo sapiens) (UniProt Q8NCG7); assay: Inhibition of DH379 probe binding to full length recombinant human DAGLbeta expressed in HEK293T cell membranes at 0.1 to 10000 nM after 30 mins by gel-based competitive activity based protein profiling assay; settings: HEK-293T
T7 sequence (whole entry): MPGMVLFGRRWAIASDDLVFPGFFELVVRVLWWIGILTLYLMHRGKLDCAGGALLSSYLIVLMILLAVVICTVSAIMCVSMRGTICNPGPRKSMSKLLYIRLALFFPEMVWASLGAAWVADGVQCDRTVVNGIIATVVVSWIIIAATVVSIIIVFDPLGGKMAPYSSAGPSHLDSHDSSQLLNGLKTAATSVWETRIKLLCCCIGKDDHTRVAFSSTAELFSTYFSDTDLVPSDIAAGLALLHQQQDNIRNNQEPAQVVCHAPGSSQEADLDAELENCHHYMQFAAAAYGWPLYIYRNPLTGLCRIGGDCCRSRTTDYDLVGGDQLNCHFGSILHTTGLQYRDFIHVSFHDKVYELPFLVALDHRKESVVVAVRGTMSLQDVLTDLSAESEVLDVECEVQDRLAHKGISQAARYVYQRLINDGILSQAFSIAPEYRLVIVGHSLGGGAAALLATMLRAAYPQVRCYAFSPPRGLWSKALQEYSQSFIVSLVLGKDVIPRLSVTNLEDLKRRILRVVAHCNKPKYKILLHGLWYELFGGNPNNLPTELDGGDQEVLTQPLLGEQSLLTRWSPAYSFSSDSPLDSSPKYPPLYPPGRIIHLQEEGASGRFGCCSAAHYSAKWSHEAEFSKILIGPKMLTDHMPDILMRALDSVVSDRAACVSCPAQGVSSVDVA
Method in brief: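 HEK293T cells transiently transfected with full-length human DAGLβ cDNA (PEI:DNA 3:1), harvested at 72h; membrane fraction diluted to 1 mg/mL protein. Inhibitor-treated membranes were labelled with DAGL-tailored probe DH379 (1 μM, 30 min), then run on fluorescent SDS-PAGE. Band intensity was normalised to vehicle (100%), and IC50 was fitted to log(inhibitor) vs normalised response with variable slope; n = 3.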

| SMILES | IC50 [1] [nM] | IC50 [2] [nM] | Activity (Mus musculus [3]) | Ratio IC50 (Mus musculus [4]) | inhibition (Mus musculus [5]) | IC50 [6] [nM] | inhibition [7] | inhibition (Mus musculus [8]) | Activity (Mus musculus [9]) | Activity (Mus musculus [10]) | IC50 [11] [nM] | IC50 [12] [nM] | inhibition [13] | IC50 [14] [nM] | inhibition [15] |
| --- | --- | --- | --- | --- | --- | --- | --- | --- | --- | --- | --- | --- | --- | --- | --- |
| C#CCO[C@@H]1CC[C@H](Cc2ccccc2)N(C(=O)n2ncc(C(O)(c3ccc(F)cc3)c3ccc(F)cc3)n2)C1 | 2.51 | 79.4 | Non-Toxic | 126 | Active | 0.631 | Dose-dependent effect | Active | Active | Active |  |  |  |  |  |
| O=C(N1CCCCC1Cc1ccccc1)n1cc(-c2ccc(-c3ccccc3)cc2)nn1 (racemic) | 39.8 |  |  |  |  |  |  |  |  |  | 1.26 to 6.31 | 2300 | Active | 126 | Active |
